# Data as given in ChEMBL document CHEMBL2331170, “Synthesis and biological evaluation of novel pyranochalcone derivatives as a new class of microtubule stabilizing agents” (Eur J Med Chem, 2013).
# Active and inactive are the calls of the source. The calls are words filed in the database; no cut-off is given here.
# How the values were obtained:
# [1] = Cytotoxicity against human LO2 cells by MTT assay; type: cell-based; conditions: L02
# Summary of the method: (§1)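 Log-phase cells were diluted to 40,000–50,000 cells/mL in medium with 10% FBS, 2 mM glutamine and antibiotics (37 °C, 5% CO₂). They were seeded in 96-well plates and treated with a range of doses. MTT was added for 4 h, the formazan was dissolved in DMSO, and absorbance was read at 590 nm.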
# K562 = assay: Cytotoxicity against human K562 cells by MTT assay; type: functional, cell-based; summary of the method: as §1
# A-375 = assay: Cytotoxicity against human A375 cells by MTT assay; type: functional, cell-based; summary of the method: as §1
# HepG2 [2] = assay: Cytotoxicity against human HepG2 cells by MTT assay; type: functional, cell-based; summary of the method: as §1
# HepG2 [3] = assay: Antitumor activity against human HepG2 cells xenografted in Balb/C mouse assessed as tumor growth inhibition rate at 5 mg/kg administered every 4 days for 3 weeks measured on day 20; type: functional; conditions: read-out: TGI
# Summary of the method: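 HepG2 cells (5 × 10⁶/mouse) in HBSS implanted in the right flank of 5–6-week-old female Balb/C and athymic nude mice, six per group. Dosing began once tumors reached ~100 mm³: three weeks at 2.5, 5 or 10 mg/kg every two days, or Taxol 5 mg/kg every four days; controls got physiological saline. Tumor volume = π/6 × length × width². T/C (%) = treated/control tumor volume × 100. Inhibition = (1 − treated/control tumor weight) × 100.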
# SK-HEP1 = assay: Cytotoxicity against human SKHEP1 cells by MTT assay; type: functional, cell-based
# Tubulin (Sus scrofa) [4] = target: T1, Tubulin (Sus scrofa) (UniProt P02554+P02550); assay: Stabilization of purified pig brain tubulin polymerization at 5 uM measured every 30 seconds by spectrophotometry
# T1 sequence (P02550 whole entry, looked up): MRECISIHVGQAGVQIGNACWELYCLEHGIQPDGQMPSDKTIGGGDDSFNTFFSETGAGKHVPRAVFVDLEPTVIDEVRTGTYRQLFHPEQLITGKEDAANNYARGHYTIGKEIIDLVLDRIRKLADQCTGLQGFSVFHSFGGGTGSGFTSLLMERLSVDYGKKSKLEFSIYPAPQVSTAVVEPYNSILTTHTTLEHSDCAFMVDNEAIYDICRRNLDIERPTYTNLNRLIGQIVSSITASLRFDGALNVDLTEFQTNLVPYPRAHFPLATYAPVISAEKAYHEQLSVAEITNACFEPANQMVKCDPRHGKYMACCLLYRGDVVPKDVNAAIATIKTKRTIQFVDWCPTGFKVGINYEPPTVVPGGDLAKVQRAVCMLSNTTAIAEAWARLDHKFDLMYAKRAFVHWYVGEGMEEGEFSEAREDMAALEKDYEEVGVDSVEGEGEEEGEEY
# T1 sequence (P02554 whole entry, looked up): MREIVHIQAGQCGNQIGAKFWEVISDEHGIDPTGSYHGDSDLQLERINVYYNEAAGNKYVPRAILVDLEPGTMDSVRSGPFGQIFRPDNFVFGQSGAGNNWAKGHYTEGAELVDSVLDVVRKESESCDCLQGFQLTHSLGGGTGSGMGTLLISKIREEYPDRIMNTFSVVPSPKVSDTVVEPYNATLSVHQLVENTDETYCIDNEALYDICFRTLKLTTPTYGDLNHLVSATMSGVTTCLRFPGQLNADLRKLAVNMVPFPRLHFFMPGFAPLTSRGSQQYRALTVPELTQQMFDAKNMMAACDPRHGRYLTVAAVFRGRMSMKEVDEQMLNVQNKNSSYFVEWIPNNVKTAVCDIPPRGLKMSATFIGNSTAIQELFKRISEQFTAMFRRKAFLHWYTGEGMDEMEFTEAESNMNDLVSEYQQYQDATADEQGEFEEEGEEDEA
# Summary of the method: (§2)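 It was pre-incubated 5 min with compound (5, 10, 20 μM), Taxol (5, 20 μM) or DMSO. GTP was added to 1 mM final to start assembly, followed as the rise in absorbance at 340 nm at 37 °C.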
# MCF7 = assay: Cytotoxicity against human MCF7 cells by MTT assay; type: functional, cell-based
# Bel-7402 = assay: Cytotoxicity against human Bel7402 cells by MTT assay; type: functional, cell-based
# [5] = Cytotoxicity against human SPC-A1 cells by MTT assay; type: functional, cell-based; conditions: SPCA1
# PC-3 = assay: Cytotoxicity against human PC3 cells by MTT assay; type: functional, cell-based
# Tubulin (Sus scrofa) [6] = target: T1, Tubulin (Sus scrofa); assay: Stabilization of purified pig brain tubulin polymerization at 20 uM measured every 30 seconds by spectrophotometry; summary of the method: as §2
# HepG2 [7] = assay: Antitumor activity against human HepG2 cells xenografted in Balb/C mouse assessed as tumor volume T/C ratio at 5 mg/kg administered every 4 days for 3 weeks measured on day 20 relative to control
# SK-OV-3 = assay: Cytotoxicity against human SKOV3 cells by MTT assay; type: functional, cell-based
# [8] = Cytotoxicity against mouse C26 cells by MTT assay; type: functional, cell-based
# DU-145 = assay: Cytotoxicity against human DU145 cells by MTT assay; type: functional, cell-based
# [9] = Cytotoxicity against human H460 cells by MTT assay; type: functional, cell-based; conditions: NCI-H460
# HT-29 = assay: Cytotoxicity against human HT-29 cells by MTT assay; type: functional, cell-based
# [10] = Cytotoxicity against human ES2 cells by MTT assay; type: functional, cell-based; conditions: ES-2
# [11] = Cytotoxicity against human MCF7/ADR cells by MTT assay; type: functional, cell-based; conditions: NCI/ADR-RES
# HCT-8 = assay: Cytotoxicity against taxol-resistant human HCT8 cells by MTT assay; type: functional, cell-based
# NCI-H358 = assay: Cytotoxicity against human NCI-H358 cells by MTT assay; type: functional, cell-based
# A2780 = assay: Cytotoxicity against taxol-resistant human A2780 cells by MTT assay; type: functional, cell-based
# HCT-15 = assay: Cytotoxicity against human HCT15 cells by MTT assay; type: functional, cell-based
# HepG2 [12] = assay: Induction of microtubule polymerization in human HepG2 cells at 1 uM after 24 hrs by propidium iodide-FITC-based staining method
# HepG2 [13] = assay: Cell cycle arrest in human HepG2 cells assessed as accumulation at G2/M phase at 1 uM after 24 hrs by flow cytometry (reference value: 17.07 %); type: functional
# [14] = Ratio of taxol IC50 to compound IC50 for mouse C26 cells by MTT assay; type: functional
# HepG2 [15] = assay: Effect on microtubule network in human HepG2 cells assessed as abnormal mitotic spindles at 1 uM after 24 hrs by propidium iodide-FITC-based staining method; type: cell-based
# Summary of the method: (§3)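 HepG2 cells were treated with 1.0 μM for 24 h. They were washed in PBS, fixed in cold 4% PFA for 10 min and blocked for 1 h in 5% goat serum/0.3% Triton/PBS. Staining used monoclonal anti-α-tubulin overnight at 4 °C, then Alexa Fluor 488 anti-mouse IgG for 30 min at room temperature, with propidium iodide for DNA. Cells were imaged by fluorescence or confocal microscopy.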
# HepG2 [16] = assay: Cell cycle arrest in human HepG2 cells assessed as accumulation at G2/M phase at 0.2 uM after 24 hrs by flow cytometry (reference value: 17.07 %); type: functional
# HepG2 [17] = assay: Cell cycle arrest in human HepG2 cells assessed as accumulation at G2/M phase at after 24 hrs by flow cytometry; type: functional, cell-based
# HepG2 [18] = assay: Effect on microtubule network in human HepG2 cells assessed as multiple tubulin bundles without chromosomes aligned at the metaphase plate with more dispersion of the chromosomes at 1 uM after 24 hrs by propidium iodide-FITC-based staining method; type: cell-based; summary of the method: as §3
# [19] = Cytotoxicity against human A2780S cells by MTT assay; type: functional, cell-based; conditions: A2780
compound,measurement,setting,value
COc1ccc(/C=C/C(=O)c2ccc(OC)c3c2OC(C)(C)C=C3)cc1OS(=O)(=O)Cc1ccccc1,IC50,[1],> 10000 nM
same,IC50,K562,> 10000 nM
same,IC50,A-375,> 10000 nM
same,IC50,HepG2 [2],> 10000 nM
CC(=O)O[C@H]1C(=O)[C@@]2(C)[C@H]([C@H](OC(=O)c3ccccc3)[C@]3(O)C[C@H](OC(=O)[C@H](O)[C@@H](NC(=O)c4ccccc4)c4ccccc4)C(C)=C1C3(C)C)[C@]1(OC(C)=O)CO[C@@H]1C[C@@H]2O [PACLITAXEL],inhibition in vivo at 5 mg/kg,HepG2 [3],59.1%
same,IC50,SK-HEP1,240 nM
same,Activity,Tubulin (Sus scrofa) [4],6.3%
same,IC50,MCF7,660 nM
same,IC50,Bel-7402,> 2000 nM
same,IC50,[5],5300 nM
same,IC50,PC-3,140 nM
same,Activity,Tubulin (Sus scrofa) [6],23.8%
same,T/C at 5 mg/kg,HepG2 [7],32.4%
same,IC50,SK-OV-3,100 nM
same,IC50,[8],1050 nM
same,IC50,DU-145,30 nM
same,IC50,[9],24000 nM
same,IC50,HT-29,450 nM
same,IC50,[10],100 nM
same,IC50,[11],6900 nM
same,IC50,HCT-8,13300 nM
same,IC50,NCI-H358,10 nM
same,IC50,A2780,8250 nM
same,IC50,HCT-15,120 nM
COc1ccc(/C=C/C(=O)c2ccc(OC)c3c2OC(C)(C)C=C3)cc1OCCO,IC50,[1],> 10000 nM
same,IC50,K562,> 10000 nM
same,IC50,A-375,9600 nM
same,IC50,HepG2 [2],> 10000 nM
COc1ccc(/C=C/C(=O)c2ccc(OC)c3c2OC(C)(C)C=C3)cc1OCCN1CCOCC1,IC50,[1],> 10000 nM
same,IC50,K562,8350 nM
same,IC50,A-375,8200 nM
same,IC50,HepG2 [2],> 10000 nM
COc1ccc(/C=C/C(=O)c2ccc(OC)c3c2OC(C)(C)C=C3)cc1OCC=C(C)C,IC50,[1],> 10000 nM
same,IC50,K562,> 10000 nM
same,IC50,A-375,> 10000 nM
same,IC50,HepG2 [2],> 10000 nM
COc1ccc(/C=C/C(=O)c2ccc(OC)c3c2OC(C)(C)C=C3)cc1OS(C)(=O)=O,IC50,[1],> 10000 nM
same,IC50,K562,9240 nM
same,IC50,A-375,> 10000 nM
same,IC50,HepG2 [2],9180 nM
COc1ccc(/C=C/C(=O)c2ccc(OC)c3c2OC(C)(C)C=C3)cc1 [MILLEPACHINE],IC50,[1],> 20000 nM
same,IC50,A-375,3580 nM
COc1ccc(/C=C/C(=O)c2ccc(OC)c3c2OC(C)(C)C=C3)cc1OC(=O)C(C)C,IC50,[1],> 10000 nM
same,IC50,K562,570 nM
same,IC50,A-375,310 nM
same,IC50,HepG2 [2],250 nM
C=CC(=O)Oc1cc(/C=C/C(=O)c2ccc(OC)c3c2OC(C)(C)C=C3)ccc1OC,IC50,[1],> 10000 nM
same,IC50,K562,300 nM
same,IC50,A-375,390 nM
same,IC50,HepG2 [2],160 nM
COc1ccc(/C=C/C(=O)c2ccc(OC)c3c2OC(C)(C)C=C3)cc1O,IC50,[1],> 10000 nM
same,IC50,K562,630 nM
same,IC50,A-375,800 nM
same,IC50,HepG2 [2],450 nM
COc1ccc(/C=C/C(=O)c2ccc(OC)c3c2OC(C)(C)C=C3)cc1OCCCN(C)C,IC50,[1],8600 nM
same,IC50,K562,2920 nM
same,IC50,A-375,4100 nM
same,IC50,HepG2 [2],5550 nM
COc1ccc(/C=C/C(=O)c2ccc(OC)c3c2OC(C)(C)C=C3)cc1OCCN1CCCC1,IC50,[1],9500 nM
same,IC50,K562,3050 nM
same,IC50,A-375,3810 nM
same,IC50,HepG2 [2],> 10000 nM
COc1ccc(/C=C/C(=O)c2ccc(OC)c3c2OC(C)(C)C=C3)cc1OS(=O)(=O)c1ccc(C)cc1,IC50,[1],> 10000 nM
same,IC50,K562,7850 nM
same,IC50,A-375,2400 nM
same,IC50,HepG2 [2],3600 nM
CCCCC(=O)Oc1cc(/C=C/C(=O)c2ccc(OC)c3c2OC(C)(C)C=C3)ccc1OC,IC50,SK-HEP1,600 nM
same,Activity,HepG2 [12],Active
same,IC50,MCF7,250 nM
same,Activity,HepG2 [13],69.18%
same,IC50,Bel-7402,> 2000 nM
same,IC50,[5],18100 nM
same,IC50,[1],> 10000 nM
same,IC50,K562,240 nM
same,IC50,PC-3,120 nM
same,IC50,A-375,220 nM
same,IC50,SK-OV-3,270 nM
same,IC50,[8],300 nM
same,IC50,DU-145,210 nM
same,IC50,[9],5450 nM
same,Ratio IC50,[14],3
same,IC50,HT-29,190 nM
same,IC50,[10],100 nM
same,Activity,HepG2 [15],Active
same,IC50,[11],170 nM
same,IC50,HepG2 [2],100 nM
same,IC50,HCT-8,2300 nM
same,Activity,HepG2 [16],53.47%
same,Activity,HepG2 [17],Dose-dependent effect
same,IC50,NCI-H358,90 nM
same,Activity,HepG2 [18],Active
same,IC50,A2780,5920 nM
same,IC50,[19],330 nM
same,IC50,HCT-15,100 nM
